{"source": "PubChem BioAssay AID652260", "about": "(The Scripps Research Institute Molecular Screening Center, 2013)", "note": "In all, about 3,500 compounds went through this assay and about 1,000 (29%) were called active.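 Rule for the calls: active = activation above its plate's cutoff, the mean activation of tested wells plus 3 SD (cut at about 7.9% in these data); inactive = the rest.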 Not all results are given here."}
{"test": "BRM-dependent MMTV reporter reactivation – cell-based, luminescence, triplicate, confirmation (AID 652260)", "settings": "MG213 cells, MMTV-luciferase with dexamethasone, overnight, at 9.1 µM, active compounds read high, DMSO wells 0%, reference activator 100%, MG213 cells expressing E1A, Rb sequestered", "procedure,_shortened": "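Assay system: MG213 MMTV-luciferase reporter cells. Probe or stimulus: 0.1 µM dexamethasone stimulus. Compound: 9.1 µM single dose. Timing: compound exposure 24 h at 37 °C after 1-day dexamethasone priming. Signal: OneGlo luciferase luminescence after 15 min at room temperature. Read-out: normalized percent activation. Benchmarks: DMSO and reference activator wells. Repeats: three replicates.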"}
{"smiles": "Cc1ccc(-c2c(C)n([O-])c3c([n+]2=O)CCC3)cc1", "activation": "6.67% (inactive)"}
{"smiles": "CCC(C)N(C)C1CCN(C(=S)Nc2ccc(OC)cc2)CC1", "note": "(configuration not stated)", "activation": "1.96% (inactive)"}
{"smiles": "CN(C)c1nc(=Nc2cccc(Cl)c2)ss1", "activation": "-15.3% (inactive)"}
{"smiles": "Cc1ccc(-c2nc3ccc(Br)cn3c2Cc2ccccc2C(F)(F)F)cc1", "activation": "0.37% (inactive)"}
{"smiles": "COC(=O)c1ccc(/C=C2/C(=O)Oc3ccccc32)cc1", "activation": "-2.13% (inactive)"}
{"smiles": "O=c1c2c(nc3n1CCCCC3)sc1c(O)cccc12", "activation": "15.2% (active)"}
{"smiles": "Cn1cc(/C=C/C(=O)N2CCCC(C(=O)c3ccc(C(F)(F)F)cc3)C2)cn1", "note": "(configuration not stated)", "activation": "1.67% (inactive)"}
{"smiles": "O=C(O)c1ccc(COc2c(F)c(F)cc(F)c2F)o1", "activation": "-2.71% (inactive)"}
{"smiles": "CCc1cc2c(=O)c(-c3ccon3)c(N)oc2cc1OC", "activation": "14% (active)"}
{"smiles": "COc1ccccc1C1=Nc2cccc3cccc(c23)N1", "activation": "2.63% (inactive)"}
{"smiles": "COc1ccc(C(=O)N/N=c2\\oc3ccccc3cc2C(N)=O)cc1", "activation": "1.59% (inactive)"}
{"smiles": "COc1ccc(/C=N/NC(=O)c2cc(-c3cccc(C)c3)nc3ccccc23)cc1O", "activation": "1.04% (inactive)"}
{"smiles": "O=C(NCc1ccccn1)c1cnc2sccn2c1=O", "activation": "1.34% (inactive)"}
{"smiles": "Cc1cc(C)n2nc(CNS(=O)(=O)c3c(F)c(F)c(F)c(F)c3F)nc2n1", "activation": "19.1% (active)"}
{"smiles": "COc1ccc(C(=O)Nc2ccc3c(c2)OCO3)cc1OC", "activation": "7.86% (active)"}
{"smiles": "Cc1ccc(O)c(CNc2nc3ccccc3n2C)c1", "activation": "9.22% (active)"}
{"smiles": "O=C(OCC(=O)c1cccs1)C1=COCCO1", "activation": "8.33% (active)"}
{"smiles": "Fc1ccc(/C=N/Nc2nc(-c3cccnc3)nc3ccccc23)cc1", "activation": "4.27% (inactive)"}
{"smiles": "CCN(CC)C(=O)CSc1nnc(-c2cccc(OC)c2)o1", "activation": "8.07% (active)"}
{"smiles": "CC1(C)CC(=O)C=C(NCCCNC2CCCCC2)C1", "activation": "-0.17% (inactive)"}
{"smiles": "CC(C)Cc1nnc(NC(=O)CCNC(=O)c2ccccc2Cl)s1", "activation": "-0.13% (inactive)"}
{"smiles": "O=C(CCCc1ccccc1)NCc1ccccc1", "activation": "8.8% (active)"}
{"smiles": "Cn1cccc1/C=N/NC(=O)c1ccc(OC(F)(F)C(F)F)cc1", "activation": "3.85% (inactive)"}
{"smiles": "CN(C)CCNC(=O)c1cccc(-c2cnc3c(NC=O)cc(-c4cccc(C(F)(F)F)c4)cn23)c1", "activation": "-12.7% (inactive)"}
{"smiles": "COCC1CCN(C(=O)C2CCC(=O)N(Cc3cccc(C(F)(F)F)c3)C2)CC1", "note": "(configuration not stated)", "activation": "2.05% (inactive)"}
{"smiles": "CC(C)c1ccc(NC(=S)NC2CC3C=CC2C3)cc1", "note": "(configuration not stated)", "activation": "6.89% (inactive)"}
{"smiles": "O=C(c1cc(-c2ccccc2O)on1)N1CCCC1", "activation": "1.4% (inactive)"}
